Measured values as given in PubChem BioAssay AID488858 (Broad Institute, 2010).
Records with an inconclusive call do not appear. The source made the active and inactive calls.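 How the source made its calls: active means compounds raising caspase signal whose fitted AC50 is at most tenfold their top valid tested dose; inconclusive means flat fit at 30 to 70% activation, or poor fit; inactive means the rest.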

Columns and labels:
[1] = tested on: MEF A1-2A-BIM cells, caspase-3/7 luminescence; assay: caspase induction in A1-dependent fibroblasts – cell-based, MEF A1-2A-BIM, luminescence, dry powder, set 3, A1 (BCL2A1) inhibitor project, dose response (AID 488858)
Method in brief: (§1)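 System: mouse embryonic fibroblasts co-expressing A1-2A-BIM, survival dependent on A1; input: 2500 cells/well; buffer or medium: RPMI, 10% FBS; dosing: pinned compound dose series; schedule: 3 h compound at 37 °C, 1 h reagent at RT; signal: luminescence from DEVD-luciferin caspase-3/7 substrate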

[2] = as above; conditions: MEF A1-2A-BIM cells, caspase-3/7 luminescence; at 150 µM (top of the series)
Method in brief: as §1

| Structure (SMILES) | AC50 [1] [µM] | caspase activation [2] |
| --- | --- | --- |
| O=C(CCl)N=c1sccn1Cc1ccccc1Cl | 1.06 |  |
| CCc1cc2c(=O)c(-c3cnn(-c4ccccc4)c3)c(C)oc2cc1OCC(=O)Nc1cccc(C)c1 | 5.41 |  |
| COc1ccc(N(C(=O)CCl)C(C(=O)NCCc2ccccc2)c2cccs2)cc1Cl (centres undefined) | 0.236 |  |
| Cc1ccc(CS(=O)(=O)c2ncc(Cl)c(C(=O)Nc3nnc(C(C)C)s3)n2)cc1 | 12.3 |  |
| Cc1cccc(NC(=O)/C(C#N)=C/c2cn(CC(=O)NCc3ccco3)c3ccccc23)c1 | 5.6 |  |
| C/C1=C/C(=O)O[C@@H]2C[C@@H](CC[C@H](C)/C=C\CC1)O[C@@](O)(C1CSC(=O)N1)C2 (some centres undefined) | 0.37 |  |
| COc1cc(CN2CCN(c3cc(C)ccc3C)CC2)ccc1O | 10.6 |  |
| CC(C)(C)n1nc(-c2ccc(Cl)cc2)c2c(N)ncnc21 | 6.5 |  |
| CCc1nnc(NC(=O)c2nc(S(=O)(=O)Cc3ccccc3)ncc2Cl)s1 | 15.6 |  |
| CC(=O)N[C@H]1[C@H](O[C@H]2CC[C@@]3(C)C(CC[C@]4(C)C3CC=C3[C@@H]5CC(C)(C)CC[C@]5(C(=O)OC5OCC(O)C(O)C5O)C(O)C[C@]34C)C2(C)C)O[C@H](COC2OCC(O)C(OC3OCC(O)C(O)C3O)C2O)[C@@H](O[C@@H]2O[C@@H](C)[C@H](O)[C@@H](O)[C@H]2O[C@@H]2O[C@@H](C)[C@H](O)[C@@H](O)[C@H]2O)[C@@H]1O (some centres undefined) | 9.71 |  |
| Nc1nc(F)nc2c1ncn2[C@@H]1O[C@H](CO)[C@@H](O)[C@H]1O | 2.87 |  |
| CC(=O)OC(C)(C)/C=C/C(=O)[C@](C)(O)C1[C@H](O)C[C@@]2(C)C3CC=C4C(C[C@H](O)C(=O)C4(C)C)[C@]3(C)C(=O)C[C@]12C (some centres undefined) |  | 1.66% (inactive) |
| CCOC(=O)CSC1=N/C(=C/c2ccc(-n3cncn3)cc2)C(=O)N1C(C)=O | 9.77 |  |
| COc1cc(/C=C(/C#N)c2nc3ccccc3[nH]2)ccc1OCC(=O)Nc1ccccc1C(C)C |  | 0.201% (inactive) |
| Cn1c(=NC(=O)CCl)sc2ccccc21 | 4 |  |
| C=C1[C@@H](C)[C@H]2[C@H](Cc3ccccc3)NC(=O)[C@]23OC(=O)/C=C\[C@H](O)CCC[C@@H](C)C/C=C/[C@H]3[C@@H]1O | 2.72 |  |
| Cc1cc(C(=O)CCl)c(C)n1CCc1ccc(Cl)cc1 | 6.06 |  |
| Cc1c(CCOC(=O)c2ccc(N3CCOCC3)c([N+](=O)[O-])c2)sc[n+]1CC#N | 10.7 |  |
| C=C1[C@@H](C)[C@H]2[C@H](Cc3ccccc3)NC(=O)[C@]23[C@H](OC(C)=O)/C=C/[C@](C)(O)C(=O)[C@@H](C)C/C=C/[C@H]3[C@@H]1O | 1.2 |  |
| Cc1cccc(CS(=O)(=O)c2ncc(Cl)c(C(=O)Nc3nnc(C(C)C)s3)n2)c1 | 12.6 |  |
| Cc1c(C=O)c(C=O)c(C)n1Cc1ccccc1 | 6.27 |  |
| CCSc1nnc(NC(=O)c2nc(S(=O)(=O)Cc3ccc(F)cc3)ncc2Cl)s1 | 14.4 |  |
| Cc1ccc(Sc2c([N+](=O)[O-])c(=O)n(C)c3ccccc23)cc1 | 21 |  |
| O=C(Oc1cccc(/C=N/Nc2nc(Nc3ccccc3)nc(N3CCOCC3)n2)c1)c1ccco1 | 4.23 |  |
